Calls of active or inactive are those of the source. The rule behind the calls is not given here.

The subject of assay [1] is Rattus norvegicus. The assay is described as follows: Ability to inhibit the passive cutaneous anaphylaxis (PCA) reaction in rats by peroral administration; Inactive. The assay is classed as functional, organism-based. The procedure, abridged: (§1)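 Rats were sensitized by intradermal antiserum dilutions at several dorsal sites. After 48 h they were challenged iv with 1 mg ovalbumin in 1 mL saline containing 0.25% Evans blue. Drug was suspended in 1% gum tragacanth in saline and given ip or orally 10–15 min before challenge. Rats were killed 30 min later and the mean orthogonal wheal diameter was measured.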

The test system of assay [2] is Rattus norvegicus. The assay is described as follows: Ability to inhibit the passive cutaneous anaphylaxis (PCA) reaction in rats by intravenous administration of 1.5 mg/kg. The assay is classed as functional. In outline: (§2)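 Rats were given intradermal antiserum dilutions on the back. At 48 h, drug dissolved in the challenge solution (1 mg ovalbumin, 0.25% Evans blue, 1 mL saline) was injected iv with the antigen; sodium bicarbonate in slight molar excess was used if needed. Wheal diameters were read 30 min later and plotted against antiserum concentration, with the least-squares line extrapolated to a zero-antiserum base value. Five rats per group.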

Assay [3] deals with Rattus norvegicus. The experiment in a line: Inhibition of passive cutaneous anaphylaxis (PCA) reaction in rats by intraperitoneal administration of 5 mg/kg. In kind it is functional. To be noted: ip. The procedure, abridged:
as §1

Assay [4] has as its system Rattus norvegicus. The assay is described as follows: Ability to inhibit the passive cutaneous anaphylaxis (PCA) reaction in rats by peroral administration. In kind it is functional. In outline: as §1
In assay [5] the test system is Rattus norvegicus. The assay is described as follows: Ability to inhibit the passive cutaneous anaphylaxis (PCA) reaction in rats by peroral administration of 1 mg/kg. To be noted: route oral. The assay is classed as functional. In outline:
as §1

The subject of assay [6] is Rattus norvegicus. The assay is described as follows: Ability to inhibit the passive cutaneous anaphylaxis (PCA) reaction in rats by intravenous administration of 0.5 mg/kg. The assay is classed as functional. In outline: as §2
Assay [7] deals with Rattus norvegicus. The experiment in a line: Ability to inhibit the passive cutaneous anaphylaxis (PCA) reaction in rats by peroral administration of 5 mg/kg. In kind it is functional. The settings on record: route oral. In outline:
as §1

Assay [8] has as its system Rattus norvegicus. The assay is described as follows: Ability to inhibit the passive cutaneous anaphylaxis (PCA) reaction in rats by intraperitoneal administration of 5 mg/kg. The settings on record: ip. In kind it is functional. The procedure, abridged:
as §1

The test system of assay [9] is Rattus norvegicus. The assay is described as follows: Ability to inhibit the passive cutaneous anaphylaxis (PCA) reaction in rats by intravenous administration of 0.01 mg/kg. The assay is classed as functional. In outline: as §2
The subject of assay [10] is Rattus norvegicus. The assay is described as follows: Inhibition of the passive cutaneous anaphylaxis (PCA) reaction in rats by intravenous administration of 0.1 mg/kg. In kind it is functional. The procedure, abridged:
as §2

In assay [11] the test system is Rattus norvegicus. The assay is described as follows: Ability to inhibit the passive cutaneous anaphylaxis (PCA) reaction in rats by intraperitoneal administration of 1 mg/kg. In kind it is functional. To be noted: ip. The procedure, abridged:
as §1

Assay [12] has as its system Rattus norvegicus. The experiment in a line: Inhibition of passive cutaneous anaphylaxis (PCA) reaction in rats, peroral administration 5 mg/kg. To be noted: route oral. In kind it is functional. In outline:
as §1

The test system of assay [13] is Rattus norvegicus. The experiment in a line: Ability to inhibit the passive cutaneous anaphylaxis (PCA) reaction in rats by peroral administration of 2 mg/kg. The assay is classed as functional. The settings on record: read-out: Inhibition, route oral. In outline:
as §1

Assay [14] concerns Rattus norvegicus. The assay is described as follows: Ability to inhibit the passive cutaneous anaphylaxis (PCA) reaction in rats by peroral administration of 10 mg/kg. The assay is classed as functional. The settings on record: route oral. In outline: as §1
Assay [15] deals with Rattus norvegicus. The experiment in a line: Ability to inhibit the passive cutaneous anaphylaxis (PCA) reaction in rats by intravenous administration of 0.001 mg/kg. The assay is classed as functional. In outline: as §2
For assay [16], the system named is Rattus norvegicus. The assay is described as follows: Ability to inhibit the passive cutaneous anaphylaxis (PCA) reaction in rats by intravenous administration of 0.005 mg/kg. The assay is classed as functional. In outline:
as §2

Assay [17] concerns Rattus norvegicus. The experiment in a line: Inhibition of the passive cutaneous anaphylaxis (PCA) reaction in rats by intravenous administration of 0.01 mg/kg. In kind it is functional. The procedure, abridged:
as §2

With `O=C(O)c1cc(=O)c2c(OCC(O)COc3cccc4oc(C(=O)O)cc(=O)c34)cccc2o1` [CROMOLYN SODIUM], the inhibition result in the assay with Rattus norvegicus [1] was “inactive”. For the same molecule, in the assay on Rattus norvegicus [2], the inhibition in vivo at 1.5 mg/kg worked out at 50%.

For the molecule `Cn1c2ccccc2c(=O)n2nc(C(=O)Nc3nn[nH]n3)cc12`, in the assay with Rattus norvegicus [3], the inhibition in vivo at 5 mg/kg stood at 51%. In the assay on Rattus norvegicus [4], the Inhibition (usually the change of the read-out against control, counted positive when it falls) was found to be 0%.

Turning to `COc1ccc2nc3cc(-c4nn[nH]n4)nn3c(O)c2c1`, the inhibition in vivo at 5 mg/kg in the assay with Rattus norvegicus [3] is 87%. In the assay on Rattus norvegicus [5], the inhibition in vivo at 1 mg/kg amounted to 21%.

`Cn1c2ccccc2c(=O)n2nc(C(=O)O)cc12`: in the assay on Rattus norvegicus [6], the inhibition in vivo at 0.5 mg/kg was determined as 100%. Besides, the inhibition in vivo at 5 mg/kg came to 40% in the assay with Rattus norvegicus [7] and 100% in the assay with Rattus norvegicus [8].

As for `O=C(O)c1cc2nc3ccccc3c(O)n2n1`, the inhibition in vivo at 5 mg/kg is 100% in the assay with Rattus norvegicus [3] and 5% in the assay with Rattus norvegicus [12]. In addition, the inhibition in vivo at 1 mg/kg with Rattus norvegicus [5] was determined as 23%; with Rattus norvegicus [11] it was 55%. Moreover, the inhibition in vivo at 0.01 mg/kg in the assay with Rattus norvegicus [9] came out at 0%. The inhibition in vivo at 0.1 mg/kg in the assay with Rattus norvegicus [10] turned out to be 54%.

With `Cn1c2ccc(Cl)cc2c(=O)n2nc(C(=O)O)cc12`, in the assay on Rattus norvegicus [6], the inhibition in vivo at 0.5 mg/kg came to 70%. Also, the inhibition in vivo at 1 mg/kg in the assay with Rattus norvegicus [11] (read-out: Inhibition) was 59%. Further, the inhibition in vivo at 2 mg/kg in the assay on Rattus norvegicus [13] stood at 9%.

Regarding `COc1ccc2nc3cc(C(=O)Nc4nn[nH]n4)nn3c(O)c2c1`, in the assay on Rattus norvegicus [3], the inhibition in vivo at 5 mg/kg was found to be 80%. Moreover, the inhibition in vivo at 0.1 mg/kg with Rattus norvegicus [10] was determined as 90%. In addition, the inhibition in vivo at 10 mg/kg in the assay with Rattus norvegicus [14] amounted to 43%.

In the case of `COc1cccc2c(O)n3nc(C(=O)O)cc3nc12`, the inhibition in vivo at 5 mg/kg in the assay with Rattus norvegicus [3] came to 70%; with Rattus norvegicus [12] it was 79%. In the assay with Rattus norvegicus [15], this molecule displayed an inhibition in vivo at 0.001 mg/kg of 8%. The inhibition in vivo at 0.005 mg/kg in the assay with Rattus norvegicus [16] came out at 31%. The inhibition in vivo at 0.1 mg/kg in the assay with Rattus norvegicus [10] was found to be 100%. This molecule also yielded an inhibition in vivo at 0.01 mg/kg in the assay on Rattus norvegicus [17] of 74%. In the assay with Rattus norvegicus [14], this molecule showed an inhibition in vivo at 10 mg/kg of 62%.

For the origin of these results see ChEMBL document CHEMBL1121643, “Pyrazolo[5,1-b]quinazolin-9-ones: a new series of antiallergic agents” (1981).
